Assay results taken from ChEMBL document CHEMBL4229380, “Arylureas derived from colchicine: Enhancement of colchicine oncogene downregulation activity” (Eur J Med Chem, 2018).

How the values were obtained:
HT-29 [1] = experiment: Effect on c-MYC gene expression in human HT-29 cells assessed as c-MYC level at 0.5 nM after 48 hrs by RT-qPCR analysis; format: functional
How it was run: (§1)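 HT-29 cells at 70–80% confluence were seeded at 1.5×10^5 per well and left 24 h, then treated 48 h, with DMSO as control. Total RNA was extracted and VEGF-A, c-Myc and hTERT were quantified by TaqMan qPCR, normalized to β-actin and to living cell number. Results are % expression versus control, at least three measurements.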

HT-29 [2] = experiment: Effect on VEGF protein expression in human HT-29 cells assessed as secreted VEGF level in culture media at 0.5 nM after 48 hrs by ELISA
HT-29 [3] = experiment: Effect on c-MYC protein expression in human HT-29 cells assessed as c-MYC level at 0.5 nM after 48 hrs by ELISA; format: functional
How it was run: (§2)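 HT-29 cells (1.5×10^5 per well, 24 h pre-culture) were treated 48 h and washed in PBS. They were lysed in Tris pH 7.4 buffer with detergents, phosphatase inhibitors, PMSF and protease inhibitors. Lysates were adjusted to 200 µg/mL protein (Bradford) and total c-Myc or VEGFR-2 was measured by sandwich ELISA kit. Values are % of DMSO control, ≥3 measurements.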

HT-29 [4] = experiment: Induction of apoptosis in human HT-29 cells assessed as apoptotic cells at 2000 nM after 48 hrs by Annexin V-FITC staining-based flow cytometric analysis (reference value: 13 +/- 3%); format: functional
HT-29 [5] = experiment: Antiproliferative activity against human HT-29 cells after 2 days by MTT assay; format: functional, cell-based; conditions: HT-29, 48 h
How it was run: (§3)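 Cells (5×10^3 per well) in DMEM with 10% FBS, glucose, glutamine and antibiotics were exposed to serial dilutions (stocks in DMSO) for 2 days at 37 °C, 5% CO2. MTT was added for 3 h, formazan was dissolved in DMSO and absorbance read at 490 nm. Viability was taken as % of untreated cells. IC50 was read graphically from three independent experiments.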

HeLa = experiment: Antiproliferative activity against human HeLa cells after 2 days by MTT assay; format: functional, cell-based; conditions: 48 h; how it was run: as §3
HT-29 [6] = experiment: Induction of apoptosis in human HT-29 cells assessed as necrotic cells at 2000 nM after 48 hrs by Annexin V-FITC staining-based flow cytometric analysis (reference value: 2 +/- 6%); format: functional
HEK293 = experiment: Antiproliferative activity against human HEK293 cells after 2 days by MTT assay; format: cell-based; conditions: HEK293, 48 h; how it was run: as §3
MCF7 = experiment: Antiproliferative activity against human MCF7 cells after 2 days by MTT assay; format: functional, cell-based; conditions: MCF7, 48 h; how it was run: as §3
HT-29 [7] = experiment: Induction of apoptosis in human HT-29 cells assessed as viable cells at 2000 nM after 48 hrs by Annexin V-FITC staining-based flow cytometric analysis (reference value: 82 +/- 1%); format: functional; conditions: HT-29, 48 h, read-out: Activity
HT-29 [8] = experiment: Effect on VEGF gene expression in human HT-29 cells assessed as VEGF level at 0.5 nM after 48 hrs by RT-qPCR analysis; format: functional; how it was run: as §1
HT-29 [9] = experiment: Effect on hTERT gene expression in human HT-29 cells assessed as hTERT level at 0.5 nM after 48 hrs by RT-qPCR analysis; format: functional; how it was run: as §1
HT-29 [10] = experiment: Effect on VEGFR2 protein expression in human HT-29 cells assessed as VEGFR2 level at 0.5 nM after 48 hrs by ELISA; format: functional; how it was run: as §2
HT-29 [11] = experiment: Induction of apoptosis in human HT-29 cells assessed as apoptotic cells at 20 nM after 48 hrs by Annexin V-FITC staining-based flow cytometric analysis (reference value: 13 +/- 3%); format: functional
HT-29 [12] = experiment: Effect on VEGFR2 protein expression in human HT-29 cells assessed as VEGFR2 level at 20 nM after 48 hrs by ELISA; format: functional; how it was run: as §2
HT-29 [13] = experiment: Induction of apoptosis in human HT-29 cells assessed as viable cells at 20 nM after 48 hrs by Annexin V-FITC staining-based flow cytometric analysis (reference value: 82 +/- 1%); format: functional; conditions: HT-29, 48 h, read-out: Activity
HT-29 [14] = experiment: Induction of apoptosis in human HT-29 cells assessed as necrotic cells at 20 nM after 48 hrs by Annexin V-FITC staining-based flow cytometric analysis (reference value: 2 +/- 6%); format: functional
HT-29 [15] = experiment: Effect on VEGF protein expression in human HT-29 cells assessed as secreted VEGF level in culture media at 20 nM after 48 hrs by ELISA
HT-29 [16] = experiment: Effect on c-MYC gene expression in human HT-29 cells assessed as c-MYC level at 20 nM after 48 hrs by RT-qPCR analysis; format: functional; how it was run: as §1
HT-29 [17] = experiment: Effect on VEGF gene expression in human HT-29 cells assessed as VEGF level at 20 nM after 48 hrs by RT-qPCR analysis; format: functional; how it was run: as §1
HT-29 [18] = experiment: Effect on hTERT gene expression in human HT-29 cells assessed as hTERT level at 20 nM after 48 hrs by RT-qPCR analysis; format: functional; how it was run: as §1
HT-29 [19] = experiment: Effect on c-MYC protein expression in human HT-29 cells assessed as c-MYC level at 20 nM after 48 hrs by ELISA; format: functional; how it was run: as §2
HT-29 [20] = experiment: Effect on c-MYC protein expression in human HT-29 cells assessed as c-MYC level at 25 nM after 48 hrs by ELISA; format: functional; how it was run: as §2
HT-29 [21] = experiment: Induction of apoptosis in human HT-29 cells assessed as apoptotic cells at 40 nM after 48 hrs by Annexin V-FITC staining-based flow cytometric analysis (reference value: 13 +/- 3%); format: functional
HT-29 [22] = experiment: Effect on VEGF protein expression in human HT-29 cells assessed as secreted VEGF level in culture media at 25 nM after 48 hrs by ELISA
HT-29 [23] = experiment: Induction of apoptosis in human HT-29 cells assessed as necrotic cells at 40 nM after 48 hrs by Annexin V-FITC staining-based flow cytometric analysis (reference value: 2 +/- 6%); format: functional
HT-29 [24] = experiment: Induction of apoptosis in human HT-29 cells assessed as viable cells at 40 nM after 48 hrs by Annexin V-FITC staining-based flow cytometric analysis (reference value: 82 +/- 1%); format: functional; conditions: HT-29, 48 h, read-out: Activity
HT-29 [25] = experiment: Effect on VEGFR2 protein expression in human HT-29 cells assessed as VEGFR2 level at 25 nM after 48 hrs by ELISA; format: functional; how it was run: as §2
HT-29 [26] = experiment: Effect on hTERT gene expression in human HT-29 cells assessed as hTERT level at 25 nM after 48 hrs by RT-qPCR analysis; format: functional; how it was run: as §1
HT-29 [27] = experiment: Effect on VEGF gene expression in human HT-29 cells assessed as VEGF level at 25 nM after 48 hrs by RT-qPCR analysis; format: functional; how it was run: as §1
HT-29 [28] = experiment: Effect on c-MYC gene expression in human HT-29 cells assessed as c-MYC level at 25 nM after 48 hrs by RT-qPCR analysis; format: functional; how it was run: as §1
HT-29 [29] = experiment: Effect on VEGF protein expression in human HT-29 cells assessed as secreted VEGF level in culture media at 25 uM after 48 hrs by ELISA
HT-29 [30] = experiment: Effect on c-MYC gene expression in human HT-29 cells assessed as c-MYC level at 25 uM after 48 hrs by RT-qPCR analysis; format: functional; how it was run: as §1
HT-29 [31] = experiment: Induction of apoptosis in human HT-29 cells assessed as apoptotic cells at 25000 nM after 48 hrs by Annexin V-FITC staining-based flow cytometric analysis (reference value: 13 +/- 3%); format: functional
HT-29 [32] = experiment: Effect on hTERT gene expression in human HT-29 cells assessed as hTERT level at 25 uM after 48 hrs by RT-qPCR analysis; format: functional; how it was run: as §1
HT-29 [33] = experiment: Induction of apoptosis in human HT-29 cells assessed as viable cells at 25000 nM after 48 hrs by Annexin V-FITC staining-based flow cytometric analysis (reference value: 82 +/- 1%); format: functional; conditions: HT-29, 48 h, read-out: Activity
HT-29 [34] = experiment: Effect on VEGFR2 protein expression in human HT-29 cells assessed as VEGFR2 level at 25 uM after 48 hrs by ELISA; format: functional; how it was run: as §2
HT-29 [35] = experiment: Induction of apoptosis in human HT-29 cells assessed as necrotic cells at 25000 nM after 48 hrs by Annexin V-FITC staining-based flow cytometric analysis (reference value: 2 +/- 6%); format: functional
HT-29 [36] = experiment: Effect on VEGF gene expression in human HT-29 cells assessed as VEGF level at 25 uM after 48 hrs by RT-qPCR analysis; format: functional; how it was run: as §1
HT-29 [37] = experiment: Effect on c-MYC protein expression in human HT-29 cells assessed as c-MYC level at 25 uM after 48 hrs by ELISA; format: functional; how it was run: as §2

COc1cc2c(c(OC)c1OC)-c1ccc(OC)c(=O)cc1[C@@H](NC(=O)Nc1ccc(C)cc1Cl)CC2
Activity (HT-29 [1]): 85% | Activity (HT-29 [2]): 75% | Activity (HT-29 [3]): 112% | Activity (HT-29 [4]): 33% | IC50 (HT-29 [5]): 0.71 nM | IC50 (HeLa): 3 nM | Activity (HT-29 [6]): 1% | IC50 (HEK293): 3 nM | IC50 (MCF7): 0.9 nM | viability at 2 µM (HT-29 [7]): 66% | Activity (HT-29 [8]): 70% | Activity (HT-29 [9]): 80% | Activity (HT-29 [10]): 45%

COc1cc2c(c(OC)c1OC)-c1ccc(OC)c(=O)cc1[C@@H](NC(=O)Nc1ccccc1C(F)(F)F)CC2
Activity (HT-29 [11]): 4% | Activity (HT-29 [12]): 100% | IC50 (HT-29 [5]): 15 nM | IC50 (HeLa): 18 nM | viability at 0.02 µM (HT-29 [13]): 96% | Activity (HT-29 [14]): 1% | IC50 (HEK293): 19 nM | IC50 (MCF7): 25 nM | Activity (HT-29 [15]): 82% | Activity (HT-29 [16]): 107% | Activity (HT-29 [17]): 101% | Activity (HT-29 [18]): 107% | Activity (HT-29 [19]): 99%

COc1cc2c(c(OC)c1OC)-c1ccc(OC)c(=O)cc1[C@@H](NC(C)=O)CC2 [COLCHICINE]
Activity (HT-29 [20]): 63% | Activity (HT-29 [21]): 73% | Activity (HT-29 [22]): 40% | IC50 (HT-29 [5]): 13 nM | IC50 (HeLa): 14 nM | Activity (HT-29 [23]): 1% | IC50 (HEK293): 13 nM | IC50 (MCF7): 20 nM | viability at 0.04 µM (HT-29 [24]): 26% | Activity (HT-29 [25]): 94% | Activity (HT-29 [26]): 87% | Activity (HT-29 [27]): 55% | Activity (HT-29 [28]): 37%

CCN(CC)CCNC(=O)c1c(C)[nH]c(/C=C2\C(=O)Nc3ccc(F)cc32)c1C [SUNITINIB]
Activity (HT-29 [29]): 45% | Activity (HT-29 [30]): 47% | Activity (HT-29 [31]): 22% | Activity (HT-29 [32]): 68% | viability at 25 µM (HT-29 [33]): 75% | Activity (HT-29 [34]): 90% | Activity (HT-29 [35]): 3% | Activity (HT-29 [36]): 46% | Activity (HT-29 [37]): 100%
